As usually defined, the inhibition is the share of the control response that was lost under treatment.

Results on ten compounds are retold here after ChEMBL document CHEMBL3046604, “Synthesis and fungistatic activity of new groups of 2,4-dihydroxythiobenzoyl derivatives against phytopathogenic fungi” (J Agric Food Chem, 2003).

Molecules are shown by their SMILES.

Data set [1] deals with Blumeria graminis. Description: Fungistatic activity against Blumeria graminis infested wheat seedling assessed as inhibition of fungal infection at 500 ug/ml applied as spray after 7 to 14 days under green house conditions relative to control. It is filed as functional. The method in brief: (§1)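 Greenhouse test on healthy wheat seedlings with Erysiphe graminis. At the well-developed first-leaf stage, plants were sprayed with compound solution at 1000 or 500 µg/mL, 10 mL of solution per treatment, with three repeats in 9 cm paraffin cups.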

The subject of data set [2] is Blumeria graminis. Description: Fungistatic activity against Blumeria graminis infested wheat seedling assessed as inhibition of fungal infection at 1000 ug/ml applied as spray after 7 to 14 days under green house conditions relative to control. It is filed as functional. In short, it runs like this:
as §1

For data set [3], the system named is Phytophthora cactorum. The experiment in a line: Fungistatic activity against Phytophthora cactorum assessed as mycelial growth inhibition at 20 ug/ml after 4 to 8 days relative to control. In kind it is functional. The conditions noted are these: read-out: GI. In short, it runs like this:
(§2)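 Compound solutions or suspensions were diluted into PDA agar to final 200 or 20 µg/mL and poured into Petri dishes. Once the agar set, mycelium-covered agar disks of the fungus were placed at three sites on the surface. Linear colony growth was measured after 4-8 days, depending on the culture. Inhibition J = [(C − T)/C] × 100 versus untreated control, reported on a four-degree scale.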

In data set [4] the test system is Phytophthora cactorum. Description: Fungistatic activity against Phytophthora cactorum assessed as mycelial growth inhibition at 200 ug/ml after 4 to 8 days relative to control. It is filed as functional. The conditions noted are these: read-out: GI. In short, it runs like this:
as §2

The test system of data set [5] is Fusarium culmorum. The experiment in a line: Fungistatic activity against Fusarium culmorum assessed as mycelial growth inhibition at 20 ug/ml after 4 to 8 days relative to control. In kind it is functional. The conditions noted are these: read-out: GI. The method in brief: as §2
Data set [6] deals with Fusarium culmorum. Description: Fungistatic activity against Fusarium culmorum assessed as mycelial growth inhibition at 200 ug/ml after 4 to 8 days relative to control. In kind it is functional. The conditions noted are these: read-out: GI. The method in brief:
as §2

Data set [7] has as its system Rhizoctonia solani. Description: Fungistatic activity against Rhizoctonia solani assessed as mycelial growth inhibition at 20 ug/ml after 4 to 8 days relative to control. In kind it is functional. The conditions noted are these: read-out: GI. In short, it runs like this: as §2
In data set [8] the test system is Rhizoctonia solani. The experiment in a line: Fungistatic activity against Rhizoctonia solani assessed as mycelial growth inhibition at 200 ug/ml after 4 to 8 days relative to control. In kind it is functional. The conditions noted are these: read-out: GI. In short, it runs like this:
as §2

In data set [9] the test system is Botrytis cinerea. Description: Fungistatic activity against Botryotinia fuckeliana assessed as mycelial growth inhibition at 20 ug/ml after 4 to 8 days relative to control. In kind it is functional. The conditions noted are these: read-out: GI. The method in brief:
as §2

Data set [10] relates to Alternaria alternata. The experiment in a line: Fungistatic activity against Alternaria alternata assessed as mycelial growth inhibition at 20 ug/ml after 4 to 8 days relative to control. In kind it is functional. The conditions noted are these: read-out: GI. In short, it runs like this: as §2
Data set [11] has as its system Botrytis cinerea. Description: Fungistatic activity against Botryotinia fuckeliana assessed as mycelial growth inhibition at 200 ug/ml after 4 to 8 days relative to control. It is filed as functional. The conditions noted are these: read-out: GI. The method in brief: as §2
The nature of data set [12]: Lipophilicity, log K of the compound in methanol-water mixture by HPLC. In kind it is physicochemical. The method in brief:
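Reversed-phase HPLC on a Hypersil BDS C18 column (5 µm, 150 × 4.6 mm) with UV detection at 320 nm. Samples were dissolved in methanol. Mobile phase was methanol at varying volume fractions in 10 mM acetate buffer pH 4, run at 1 mL/min and room temperature. Dead time was taken from injection of acetone dissolved in water.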

In data set [13] the test system is Alternaria alternata. The experiment in a line: Fungistatic activity against Alternaria alternata assessed as mycelial growth inhibition at 200 ug/ml after 4 to 8 days relative to control. It is filed as functional. The conditions noted are these: read-out: GI. In short, it runs like this:
as §2

Consider `Oc1ccc(C(=S)NN=C(c2ccccc2)c2ccccc2)c(O)c1`, for which, in the data set with Blumeria graminis [1], the inhibition at 500 µg/mL was 0%. For the same compound, in the data set with Blumeria graminis [2], the inhibition at 1000 µg/mL amounted to 21%. For the same compound, the inhibition of growth at 20 µg/mL in the data set with Phytophthora cactorum [3], in the data set on Fusarium culmorum [5], in the data set on Rhizoctonia solani [7], in the data set on Botrytis cinerea [9] and in the data set on Alternaria alternata [10] was 0% in each case. The inhibition of growth at 200 µg/mL in the data set on Phytophthora cactorum [4] came to 41%; in the data set on Fusarium culmorum [6], 0%; in the data set on Rhizoctonia solani [8] it was 0%; with Botrytis cinerea [11], 0%; in the data set with Alternaria alternata [13], 41%. Also, the “log K” value in [12] stood at 0.642.

Take `O=C(Nc1ccccc1)c1ccccc1NC(=S)c1ccc(O)cc1O`: in the data set with Blumeria graminis [1], the inhibition at 500 µg/mL is 0%. Moreover, the inhibition at 1000 µg/mL with Blumeria graminis [2] was 41%. Besides, the inhibition of growth at 20 µg/mL is 0% with Phytophthora cactorum [3]; 0% in the data set with Fusarium culmorum [5]; 21% in the data set on Rhizoctonia solani [7]; 0% with Botrytis cinerea [9]; 0% in the data set with Alternaria alternata [10]. The inhibition of growth at 200 µg/mL with Phytophthora cactorum [4] came to 61%; with Fusarium culmorum [6], 61%; in the data set on Rhizoctonia solani [8], 61%; with Botrytis cinerea [11], 41%; in the data set with Alternaria alternata [13] it was 61%. Also, the “log K” value in data set [12] is given as -0.37.

Consider `O=C(O)c1cc2cc(OCc3ccccc3)ccc2n1C(=S)c1ccc(O)cc1O`, for which the inhibition at 500 µg/mL in the data set on Blumeria graminis [1] was found to be 0%. In the data set on Blumeria graminis [2], the inhibition at 1000 µg/mL was 21%. Moreover, the inhibition of growth at 20 µg/mL in the data set with Phytophthora cactorum [3], in the data set on Fusarium culmorum [5], in the data set with Rhizoctonia solani [7], with Botrytis cinerea [9] and in the data set with Alternaria alternata [10] was 0% each time. Besides, the inhibition of growth at 200 µg/mL in the data set on Phytophthora cactorum [4] came to 41%; with Fusarium culmorum [6], 21%; in the data set with Rhizoctonia solani [8] it was 0%; in the data set on Botrytis cinerea [11], 0%; in the data set on Alternaria alternata [13], 21%. For the same compound, the “log K” value in data set [12] came out at 0.405.

As for `CC(C)(C)c1cc(NC(=S)c2ccc(O)cc2O)no1`, the inhibition at 500 µg/mL with Blumeria graminis [1] is 0%. In addition, the inhibition at 1000 µg/mL in the data set with Blumeria graminis [2] turned out to be 21%. Besides, the inhibition of growth at 20 µg/mL with Phytophthora cactorum [3] stood at 0%; in the data set on Fusarium culmorum [5], 21%; in the data set on Rhizoctonia solani [7], 0%; with Botrytis cinerea [9] it was 0%; in the data set on Alternaria alternata [10], 21%. For the same compound, the inhibition of growth at 200 µg/mL in the data set on Phytophthora cactorum [4] was found to be 61%; in the data set with Fusarium culmorum [6], 61%; in the data set with Rhizoctonia solani [8], 41%; with Botrytis cinerea [11], 41%; in the data set with Alternaria alternata [13], 61%. In addition, the “log K” value in data set [12] is reported as -0.302.

In the case of `Oc1ccc(C(=S)n2c(Cl)nc3ccccc32)c(O)c1`, the inhibition at 500 µg/mL in the data set on Blumeria graminis [1] was found to be 0%. The inhibition at 1000 µg/mL with Blumeria graminis [2] came out at 41%. The inhibition of growth at 20 µg/mL in the data set on Phytophthora cactorum [3] came to 21%; in the data set on Fusarium culmorum [5], 0%; in the data set with Rhizoctonia solani [7], 21%; with Botrytis cinerea [9] it was 0%; in the data set with Alternaria alternata [10], 21%. In addition, the inhibition of growth at 200 µg/mL in the data set on Phytophthora cactorum [4], in the data set on Fusarium culmorum [6], in the data set with Rhizoctonia solani [8], in the data set with Botrytis cinerea [11] and with Alternaria alternata [13] was 81% each time. Also, in [12], the “log K” value is reported as 0.378.

As to `Oc1ccc(C(=S)Nc2ccc(Oc3ccccc3)cc2)c(O)c1`, in the data set on Blumeria graminis [1], the inhibition at 500 µg/mL was 0%. For the same compound, the inhibition at 1000 µg/mL with Blumeria graminis [2] was 0%. Moreover, the inhibition of growth at 20 µg/mL in the data set on Phytophthora cactorum [3], in the data set on Fusarium culmorum [5], in the data set with Rhizoctonia solani [7], with Botrytis cinerea [9] and with Alternaria alternata [10] was 0% in each case. In addition, the inhibition of growth at 200 µg/mL was 21% with Phytophthora cactorum [4]; 0% in the data set with Fusarium culmorum [6]; 21% with Rhizoctonia solani [8]; 0% in the data set on Botrytis cinerea [11]; 41% in the data set on Alternaria alternata [13]. For the same compound, the “log K” value in data set [12] is recorded as 1.305.

With `CC(C)(C)c1nnc(NC(=S)c2ccc(O)cc2O)s1`, the inhibition at 500 µg/mL with Blumeria graminis [1] amounted to 0%. For the same compound, in the data set on Blumeria graminis [2], the inhibition at 1000 µg/mL turned out to be 21%. The inhibition of growth at 20 µg/mL in the data set on Phytophthora cactorum [3], in the data set on Fusarium culmorum [5], in the data set with Rhizoctonia solani [7], in the data set on Botrytis cinerea [9] and in the data set on Alternaria alternata [10] was 0% in each case. In addition, the inhibition of growth at 200 µg/mL in the data set on Phytophthora cactorum [4], in the data set on Fusarium culmorum [6], with Rhizoctonia solani [8], in the data set with Botrytis cinerea [11] and with Alternaria alternata [13] was 0% throughout. The “log K” value in [12] was -0.131.

Take `Oc1ccc(C(=S)Nc2ccccc2-c2ccccc2)c(O)c1`: in the data set with Blumeria graminis [1], the inhibition at 500 µg/mL stood at 0%. Besides, the inhibition at 1000 µg/mL with Blumeria graminis [2] was 21%. In addition, the inhibition of growth at 20 µg/mL turned out to be 41% in the data set on Phytophthora cactorum [3]; 0% in the data set on Fusarium culmorum [5]; 0% in the data set with Rhizoctonia solani [7]; 0% in the data set with Botrytis cinerea [9]; 0% in the data set with Alternaria alternata [10]. Also, the inhibition of growth at 200 µg/mL with Phytophthora cactorum [4] was found to be 81%; with Fusarium culmorum [6], 61%; in the data set with Rhizoctonia solani [8], 61%; with Botrytis cinerea [11] it was 61%; with Alternaria alternata [13], 61%. Further, in data set [12], the “log K” value was determined as 0.118.

Turning to `CCOC(=O)Cc1csc(NC(=S)c2ccc(O)cc2O)n1`, in the data set with Blumeria graminis [1], the inhibition at 500 µg/mL was determined as 0%. Moreover, the inhibition at 1000 µg/mL in the data set on Blumeria graminis [2] came out at 21%. Besides, the inhibition of growth at 20 µg/mL in the data set on Phytophthora cactorum [3], in the data set on Fusarium culmorum [5], with Rhizoctonia solani [7], with Botrytis cinerea [9] and with Alternaria alternata [10] was 0% each time. The inhibition of growth at 200 µg/mL is 41% in the data set on Phytophthora cactorum [4]; 0% with Fusarium culmorum [6]; 0% in the data set with Rhizoctonia solani [8]; 0% in the data set with Botrytis cinerea [11]; 21% in the data set on Alternaria alternata [13]. For the same compound, the “log K” value in data set [12] is reported as 0.048.

As to `Oc1ccc(C(=S)Nc2ccccc2Sc2ccc(Cl)cc2)c(O)c1`, the inhibition at 500 µg/mL in the data set with Blumeria graminis [1] is 0%. Also, the inhibition at 1000 µg/mL in the data set with Blumeria graminis [2] was 0%. Moreover, the inhibition of growth at 20 µg/mL with Phytophthora cactorum [3], in the data set with Fusarium culmorum [5], in the data set with Rhizoctonia solani [7], in the data set with Botrytis cinerea [9] and in the data set with Alternaria alternata [10] was 0% in each case. Besides, the inhibition of growth at 200 µg/mL in the data set on Phytophthora cactorum [4] is 0%; in the data set on Fusarium culmorum [6], 21%; in the data set on Rhizoctonia solani [8], 21%; with Botrytis cinerea [11], 0%; with Alternaria alternata [13], 41%. Further, in data set [12], the “log K” value was 0.446.
